Data set [1] is filed under the species Homo sapiens. As to the kind of experiment: Induction of apoptosis in human RC-58T/h/SA#4 cells at 20 uM after 24 hrs by annexin-V/propidium iodide staining-based flow cytometry relative to control. The data set is classed as functional, cell-based. Put shortly: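 RC-58T/h/SA#4 cells seeded at 1 × 10^5 cells/mL in 6-well plates and given 20 μM compound and/or 100 ng/mL TRAIL for 24 h. Cells washed in ice-cold PBS, labelled with annexin V Alexa Fluor 488 for 30 min at 4 °C in the dark, then with PI. Annexin V-positive fraction counted by flow cytometry; three independent experiments, means ± SD, Student's t-test.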
Background: A flow cytometer gives signals particle by particle.

A short description of data set [2]: Induction of apoptosis in human RC-58T/h/SA#4 cells assessed as DR4 expression at 20 uM after 3 hrs by immunoblotting analysis relative to untreated control. The data set is classed as functional.
A short description of data set [3]: Induction of apoptosis in human RC-58T/h/SA#4 cells assessed as p53 expression at 20 uM after 3 hrs by immunoblotting analysis relative to untreated control. The data set is classed as functional. In outline: (§1)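 RC-58T/h/SA#4 cells seeded at 5 × 10^4 cells/mL and cultured 24 h, then given compound across a concentration series or at fixed dose over a time course. Lysates were quantified by BCA. 10 μg protein/lane run on 12% SDS-PAGE and transferred to nitrocellulose. Blots probed for p53, CHOP and β-actin with HRP secondary and ECL.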
In general terms: Immunoblotting shows a protein as a band on a membrane.

The nature of data set [4]: Induction of apoptosis in human RC-58T/h/SA#4 cells assessed as DR5 expression at 20 uM after 18 hrs by immunoblotting analysis relative to untreated control. The class given is functional.
Data set [5] in a line: Induction of apoptosis in human RC-58T/h/SA#4 cells assessed as DR5 expression at 40 uM after 24 hrs by immunoblotting analysis relative to untreated control. The data set is classed as functional.
The nature of data set [6]: Induction of apoptosis in human RC-58T/h/SA#4 cells assessed as DR5 expression at 20 uM after 3 hrs by immunoblotting analysis relative to untreated control. The data set is classed as functional.
Data set [7] is described as follows: Induction of apoptosis in human RC-58T/h/SA#4 cells assessed as p53 expression at 20 uM after 24 hrs by immunoblotting analysis relative to untreated control. The class given is functional. In outline:
as §1

The nature of data set [8]: Induction of apoptosis in human RC-58T/h/SA#4 cells assessed as DR5 expression at 10 uM after 24 hrs by immunoblotting analysis relative to untreated control. The data set is classed as functional.
The species named for data set [9] is Homo sapiens. As to the kind of experiment: Sensitization of TRAIL-induced apoptosis in human RC-58T/h/SA#4 cells assessed as cell viability at 20 uM after 24 hrs by SRB assay in presence of NAC. In general terms: The SRB assay estimates cell density from bound dye.
A short description of data set [10]: Induction of apoptosis in human RC-58T/h/SA#4 cells assessed as DR5 expression at 20 uM after 6 hrs by immunoblotting analysis relative to untreated control. The data set is classed as functional.
Data set [11] can be described thus: Induction of apoptosis in human RC-58T/h/SA#4 cells assessed as p53 expression at 20 uM after 12 hrs by immunoblotting analysis relative to untreated control. The class given is functional. Put shortly:
as §1

Data set [12] in a line: Sensitization of TRAIL-induced apoptosis in human RC-58T/h/SA#4 cells assessed as procaspase-8 activation at 20 uM after 24 hrs by immunoblotting analysis relative to untreated control. The class given is functional. Put shortly:
(§2)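 Cells seeded at 5 × 10^4 cells/mL and cultured 24 h, then given 20 μM compound and/or 100 ng/mL TRAIL for 24 h. Whole-cell lysate made in Tris/NaCl/EDTA/NaF/pyrophosphate/PMSF/aprotinin buffer, 30 min on ice, protein measured by BCA. 12% SDS-PAGE at 10 μg/lane, nitrocellulose blot, primary antibodies (caspase-3, -8, -9, Bax, Bcl-2, PARP) overnight at 4 °C, HRP secondary, ECL.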

Data set [13] in a line: Induction of apoptosis in human RC-58T/h/SA#4 cells assessed as DR4 expression at 5 uM after 24 hrs by immunoblotting analysis relative to untreated control. The class given is functional.
Data set [14] is described as follows: Induction of apoptosis in human RC-58T/h/SA#4 cells assessed as procaspase-3 activation at 20 uM after 24 hrs by immunoblotting analysis relative to untreated control. The data set is classed as functional. Put shortly: as §2
Data set [15] is filed under the species Homo sapiens. As to the kind of experiment: Induction of apoptosis in human RC-58T/h/SA#4 cells assessed as DR5 expression after 24 hrs by immunoblotting analysis relative to untreated control. The data set is classed as functional, cell-based.
Data set [16] in a line: Sensitization of TRAIL-induced apoptosis in human RC-58T/h/SA#4 cells assessed as procaspase-9 activation at 20 uM after 24 hrs by immunoblotting analysis in presence of Dr5 Fc chimera relative to untreated control. The class given is functional. Put shortly: (§3)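 Cells pretreated 2 h with 100 ng/mL DR5 Fc chimera, then given 20 μM compound and/or 100 ng/mL TRAIL for 24 h. Total lysates immunoblotted (12% SDS-PAGE, nitrocellulose) for caspase-3, -8, -9 and PARP cleavage, with HRP secondary and ECL detection.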

Data set [17] can be described thus: Induction of apoptosis in human RC-58T/h/SA#4 cells assessed as AIF level in cytosol at 20 uM after 24 hrs by immunoblotting analysis relative to untreated control. The class given is functional. In outline:
(§4)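 Cells grown in DMEM/10% FBS at 37 °C, 5% CO2, then treated 24 h with compound (20 μM) with or without TRAIL (100 ng/mL). Whole lysates were used for Bax and Bcl-2. Cytosolic and mitochondrial fractions were prepared with a mitochondria isolation kit for AIF and cytochrome c. Blotting used 10 μg protein/lane, 12% SDS-PAGE, nitrocellulose, overnight primary antibody at 4 °C and ECL detection.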

Data set [18] in a line: Induction of apoptosis in human RC-58T/h/SA#4 cells assessed as p53 expression at 2.5 uM after 24 hrs by immunoblotting analysis relative to untreated control. The data set is classed as functional. Put shortly: as §1
Data set [19] in a line: Induction of apoptosis in human RC-58T/h/SA#4 cells assessed as p53 expression at 20 uM after 6 hrs by immunoblotting analysis relative to untreated control. The data set is classed as functional. Put shortly: as §1
For data set [20], the species on record is Homo sapiens. As to the kind of experiment: Induction of apoptosis in human RC-58T/h/SA#4 cells assessed as cytochrome C level in mitochondria at 20 uM after 24 hrs by immunoblotting analysis relative to untreated control. The class given is functional, cell-based. In outline:
as §4

For data set [21], the species on record is Homo sapiens. As to the kind of experiment: Induction of apoptosis in human RC-58T/h/SA#4 cells assessed as AIF level in mitochondria at 20 uM after 24 hrs by immunoblotting analysis relative to untreated control. The data set is classed as functional, cell-based. Put shortly:
as §4

Data set [22] in a line: Induction of apoptosis in human RC-58T/h/SA#4 cells assessed as CHOP expression at 20 uM after 6 hrs by immunoblotting analysis relative to untreated control. The data set is classed as functional. Put shortly: as §1
Data set [23] in a line: Sensitization of TRAIL-induced cytotoxicity against human RWPE1 cells assessed as cell viability at 20 uM after 24 hrs by SRB assay. The data set is classed as cell-based. Particulars: rwpe-1, 24 h. In outline: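 Cells seeded at 5 × 10^4 cells/mL, grown in DMEM with 10% FBS, and given the compound with or without 100 ng/mL TRAIL for 24 h at 37 °C, 5% CO2. RWPE-1 tested at 20 μM. Cells fixed in 12% TCA for 1 h at 4 °C, stained 1 h with 0.4% SRB, washed in 1% acetic acid, dye dissolved in 10 mM Tris and absorbance read. Three experiments, means ± SD.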

A short description of data set [24]: Sensitization of TRAIL-induced apoptosis in human RC-58T/h/SA#4 cells assessed as procaspase-3 activation at 20 uM after 24 hrs by immunoblotting analysis in presence of Dr5 Fc chimera relative to untreated control. The class given is functional. In outline:
as §3

For one molecule, Activity and Ratio results are on record in ChEMBL document CHEMBL3351274, “Sensitization of tumor necrosis factor-related apoptosis-inducing ligand (TRAIL)-resistant primary prostate cancer cells by isoegomaketone from Perilla frutescens” (J Nat Prod, 2014).

Calls of active or inactive are those of the source. No cut-off for these calls is given here.

`CC(C)/C=C/C(=O)c1ccoc1`: the result in data set [1] was Active. The Ratio was determined as 1.2 in data set [2]; 1 in [3]; 1.5 in data set [4]; 1.3 in data set [5]; 1.2 in data set [6]; 2.3 in data set [7]. Further, the Ratio in [8] was 1.2; in data set [10], 1.3; in data set [11], 1.8; in data set [12], 0.3; in [13] it was 1.1; in data set [14], 1. Moreover, the Ratio in data set [16] amounted to 1.1; in [17], 1.1; in [18], 1.2; in [19], 1.1; in data set [20], 1.2; in data set [21] it was 1.2. The Ratio was found to be 1 in data set [22] and 0.9 in data set [24]. Moreover, in data set [9], the result was inactive. Moreover, the Activity result in data set [15] was “Dose-dependent effect”; in data set [23], “Toxic”.
